Experiment [1] has as its system C653. Briefly: Antineoplastic activity against C653 cell line in which [3H]-thymidine was incorporated into DNA. The experiment is classed as functional, Mus musculus. On the set-up: concentration or dose not given beside the values. The gist of the method: (§1)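 Mouse leukemic/myeloma/hybridoma lines kept at 37 °C in RPMI 1640 with 10% heat-inactivated FBS, penicillin, streptomycin, 50 μM mercaptoethanol. 2×10^4 cells/well exposed to drug at 40 μM for 48 h. Drug was diluted from 0.1 M ethanol stock into medium, and controls received ethanol-containing medium. [3H]thymidine (0.1 μCi/well) was then added for 24 h. Cells were harvested onto glass-fibre filters and water-washed, and DNA-incorporated counts were taken by scintillation as % of control.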

Experiment [2] has as its system R6X-B15. As to the kind of experiment: Antineoplastic activity against R6X-B15 cell line in which [3H]thymidine was incorporated into DNA. It counts as functional, Mus musculus. The gist of the method:
as §1

Experiment [3] deals with WEHI3B. As to the kind of experiment: Antineoplastic activity against WEHI 3B cell line in which [3H]thymidine was incorporated into DNA. It counts as functional, Mus musculus. Details: concentration or dose not given beside the values. Put shortly: as §1
In experiment [4] the test system is X63/OMIL3 cell line. Briefly: Antineoplastic activity against X63/OMIL3 cell line in which [3H]thymidine was incorporated into DNA. It counts as functional, Mus musculus. On the set-up: concentration or dose not given beside the values. Put shortly:
as §1

Experiment [5] is described as follows: Compound was evaluated for WEHI-3B cell viability after 48 hour at a concentration of 10 uM of compound was reported. It counts as functional, Mus musculus. Put shortly: (§2)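 WEHI-3B cells were treated with drug at 0–30 μM for 24 or 48 h in RPMI 1640 with 10% FBS at 37 °C. Cells were then diluted 1:10 in 2.5% trypan blue and counted by light microscopy, with dye-stained cells scored dead. Viability is given as % of untreated control.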

The nature of experiment [6]: Compound was evaluated for WEHI-3B cell viability after 48 hour at a concentration of 2.5 uM of compound was reported. The experiment is classed as functional, Mus musculus. The gist of the method:
as §2

The nature of experiment [7]: Compound was evaluated for WEHI-3B cell viability after 48 hour at a concentration of 30 uM of compound was reported. The experiment is classed as functional, Mus musculus. The gist of the method:
as §2

The nature of experiment [8]: Compound was evaluated for WEHI-3B cell viability after 48 hour at a concentration of 5 uM of compound was reported. The experiment is classed as functional, Mus musculus. Put shortly: as §2
The nature of experiment [9]: Time course effect on killing of WEHI 3B cells at 30 uM concentration, cells were incubated with it 0 minutes before addition of [3H]thymidine. It counts as functional, cell-based. To be noted: Mus musculus, WEHI3B. The gist of the method:
(§3)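 Mouse WEHI 3B cells (RPMI 1640, 10% heat-inactivated FBS, penicillin, streptomycin, 50 μM mercaptoethanol, 37 °C) were seeded at 2×10^4 cells/well. Drug was diluted from 0.1 M ethanol stock into medium, with an ethanol vehicle control. After the stated preincubation, [3H]thymidine (0.1 μCi/well) was added for a further 24 h at 37 °C. Cells were harvested on glass-fibre filters, water-washed and scintillation-counted. Result is % cell survival versus control, mean ± SD, n = 8.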

Experiment [10] in a line: Time course effect on killing of WEHI 3B cells at 30 uM concentration, cells were incubated with it 24 hr before addition of [3H]thymidine. The experiment is classed as functional, cell-based. To be noted: Mus musculus, WEHI3B. Put shortly:
as §3

Experiment [11] in a line: Time course effect on killing of WEHI 3B cells at 30 uM concentration, cells were incubated with it 3 hr before addition of [3H]thymidine. The experiment is classed as functional, cell-based. To be noted: Mus musculus, WEHI3B. The gist of the method: as §3
Experiment [12] in a line: Time course effect on killing of WEHI 3B cells at 30 uM concentration, cells were incubated with it 48 hours before addition of [3H]thymidine. It counts as functional, cell-based. To be noted: Mus musculus, WEHI3B. The gist of the method: as §3
Experiment [13] can be described thus: Time course effect on killing of WEHI 3B cells at 30 uM concentration, cells were incubated with it 6 hr before addition of [3H]thymidine. The experiment is classed as functional, cell-based. To be noted: Mus musculus, WEHI3B. Put shortly:
as §3

Experiment [14] can be described thus: Time course effect on killing of WEHI 3B cells at 30 uM concentration, cells were incubated with it 72 hours before addition of [3H]thymidine. The experiment is classed as functional, cell-based. To be noted: Mus musculus, WEHI3B. Put shortly: as §3
Experiment [15] can be described thus: Time course effect on killing of WEHI 3B cells at 40 uM concentration, cells were incubated with it 0 mins before addition of [3H]thymidine. To be noted: Mus musculus, WEHI3B. It counts as functional, cell-based. The gist of the method:
as §3

The nature of experiment [16]: Time course effect on killing of WEHI 3B cells at 40 uM concentration, cells were incubated with it 24 hr before addition of [3H]-thymidine. The experiment is classed as functional, cell-based. To be noted: Mus musculus, WEHI3B. Put shortly:
as §3

Experiment [17] is described as follows: Time course effect on killing of WEHI 3B cells at 40 uM concentration, cells were incubated with it 3 hr before addition of [3H]thymidine. It counts as functional, cell-based. To be noted: Mus musculus, WEHI3B. The gist of the method: as §3
The nature of experiment [18]: Time course effect on killing of WEHI 3B cells at 40 uM concentration, cells were incubated with it 48 hr before addition of [3H]thymidine. The experiment is classed as functional, cell-based. To be noted: Mus musculus, WEHI3B. Put shortly: as §3
Experiment [19] can be described thus: Time course effect on killing of WEHI 3B cells at 40 uM concentration, cells were incubated with it 6 hours before addition of [3H]-thymidine. It counts as functional, cell-based. To be noted: Mus musculus, WEHI3B. The gist of the method: as §3
Experiment [20] in a line: Time course effect on killing of WEHI 3B cells at 40 uM concentration, cells were incubated with it 72 hr before addition of [3H]thymidine. The experiment is classed as functional, cell-based. To be noted: Mus musculus, WEHI3B. Put shortly:
as §3

Experiment [21] in a line: Compound was evaluated for WEHI-3B cell viability after 24 hour at a concentration of 0 uM of compound was reported. The experiment is classed as functional, Mus musculus. Put shortly:
as §2

Experiment [22] in a line: Compound was evaluated for WEHI-3B cell viability after 24 hour at a concentration of 1.25 uM of compound was reported. The experiment is classed as functional, Mus musculus. Put shortly:
as §2

The nature of experiment [23]: Compound was evaluated for WEHI-3B cell viability after 24 hour at a concentration of 10 uM of compound was reported. The experiment is classed as functional, Mus musculus. The gist of the method: as §2
Experiment [24] in a line: Compound was evaluated for WEHI-3B cell viability after 24 hour at a concentration of 2.5 uM of compound was reported. The experiment is classed as functional, Mus musculus. The gist of the method: as §2
A short description of experiment [25]: Compound was evaluated for WEHI-3B cell viability after 24 hour at a concentration of 5 uM of compound was reported. The experiment is classed as functional, Mus musculus. The gist of the method: as §2
Experiment [26] in a line: Compound was evaluated for WEHI-3B cell viability after 48 hour at a concentration of 0 uM of compound was reported. It counts as functional, Mus musculus. The gist of the method:
as §2

A short description of experiment [27]: Compound was evaluated for WEHI-3B cell viability after 48 hour at a concentration of 1.25 uM of compound was reported. It counts as functional, Mus musculus. The gist of the method: as §2
Experiment [28] in a line: Compound was evaluated for WEHI-3B cell viability after 24 hour at a concentration of 30 uM of compound was reported. The experiment is classed as functional, Mus musculus. The gist of the method:
as §2

For the molecule `CCCCCCCCCCCCCCCCOC[C@H](CS[C@@H]1O[C@@H](CO)[C@@H](O)[C@H](O)[C@H]1O)OC`, the Control in experiment [1] is on record as 78%; in experiment [2], 98%; in experiment [3] it was 80%; in [4], 84%.

As to `CCCCCCCCCCCCCCCCOC[C@@H](COP(=O)([O-])OCC[N+](C)(C)C)OC`, the Control in [1] came out at 5%; in [2] it was 45%; in experiment [3], 0.3%; in experiment [4] it was 2.5%.

For `CCCCCCCCCCCCCCCCOC[C@@H](CO[C@@H]1O[C@@H](CO)[C@@H](O)[C@H](O)[C@@H]1O)OC`, the Control was found to be 70% in experiment [1], 89% in experiment [2], 82% in [3] and 95% in experiment [4].

In the case of `CCCCCCCCCCCCCCCCOC[C@H](CS[C@H]1O[C@@H](CO)[C@@H](O)[C@H](O)[C@H]1O)OC`, the Control is recorded as 13% in experiment [1], 66% in experiment [2], 7% in experiment [3] and 71% in experiment [4]. Besides, the Viable cells in experiment [5] was 0.3%; in [6] it was 64%; in experiment [7], 0%; in experiment [8], 25%; in [21], 100%; in experiment [22], 90%. In addition, the Viable cells in [23] was found to be 53%; in [24], 75%; in [25], 64%; in experiment [26], 100%; in experiment [27], 72%; in experiment [28], 48%. The Cell survival in experiment [9] was found to be 79%; in [10], 48%; in [11] it was 57%; in experiment [12] it was 46%; in [13] it was 53%; in experiment [14] it was 25%. The Cell survival in experiment [15] amounted to 49%; in [16], 20%; in experiment [17], 49%; in [18] it was 0.5%; in experiment [19] it was 27%; in experiment [20], 0%.

Regarding `CCCCCCCCCCCCCCCCOC[C@H](COP(=O)([O-])OCC[N+](C)(C)C)OC`, the Control in experiment [1] was determined as 4%; in experiment [2], 55%; in experiment [3], 0.4%; in [4] it was 3%. Also, the Viable cells worked out at 0% in experiment [5]; 18% in experiment [6]; 0% in experiment [7]; 1% in experiment [8]; 100% in [21]; 44% in experiment [22]. Further, the Viable cells was found to be 0% in experiment [23]; 39% in experiment [24]; 8% in experiment [25]; 100% in [26]; 48% in experiment [27]; 0% in [28].

Regarding `CCCCCCCCCCCCCCCCOC[C@H](CO[C@@H]1O[C@@H](CO)[C@@H](O)[C@H](O)[C@@H]1O)OC`, the Control in experiment [1] is reported as 7%; in experiment [2], 75%; in experiment [3], 26%; in experiment [4], 42%.
